According to article PMC2119646 (The Journal of Cell Biology, 1993):

Columns and labels:
[1] = tested on: Bovine adrenal capillary endothelial cells; test: endothelial cell migration in an inverted modified Boyden chamber; type: cell-based
Method in brief: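 Bovine capillary endothelial cells at passages 10-15 were starved 24 h in DME/0.1% BSA and adhered 1-2 h at 37°C to a gelatinized filter. The chamber was reinverted, with test material in the top well, and incubated 3-4 h at 37°C. Migrated cells were counted in 10 high-power fields, in quadruplicate, with experiments repeated at least twice. Results were expressed as % of positive-control migration after background subtraction and corrected for >10% detachment.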

[2] = tested on: neovascularization in the rat cornea; test: rat cornea neovascularization assay; type: in vivo; settings: Table I, Hydron pellets with TSP1 protein or fragments at 25-30 nM, without bFGF, vigorous vessel ingrowth from the limbus at 7 d = positive
[3] = tested on: angiogenesis in vivo; settings: Table VII; source Fibronectin, others; ref Eijan et al., 1991; cited from earlier work

With “bFGF: Recombinant bFGF, inducer and positive control [reference compound]” the “Migration of endothelial cells to upper chamber (%), Control” value ([1]; Table VI, addition alone: TGFβ 1 pg/ml or bFGF 10 ng/ml, no antiserum) was 100%.

For “TSP: Human thrombospondin-1 purified from platelet releasate, 450-kD trimer”, the “Migration of endothelial cells to upper chamber (%), Control, with bFGF” value ([1]; Table VI, bFGF 10 ng/ml plus TGFβ 0.2 ng/ml or TSP 2.5 µg/ml, no antiserum) was under 1%, the “ability to block endothelial cell migration stimulated by bFGF” value ([1]; bFGF 10 ng/ml, Fig. 4 b) was “complete inhibition” and the “Positive corneas/number implanted, Alone” value [2] was 0/5.

For “TGF beta 1: Recombinant TGFβ1 purchased from R & D Sys. [reference compound]”, the “concentrations that stimulated endothelial cell migration” value ([1]; TGFβ dose response, Fig. 8) was 0.04 to 0.4 pM.

For G R G D, the “Small Peptides Able to Inhibit Angiogenesis In Vivo” value [3] is listed as “Able to Inhibit Angiogenesis In Vivo”.

For SPWD I C*SVTC*GGGVQKRSK [Mal III], the “ED50 for inhibition of migration with pure recombinant bFGF as inducer” value ([1]; retest of peptide with recombinant bFGF instead of conditioned media) was 7 µM.
